Screening results as filed in PubChem.
HCT116 bCat-KO: beta-catenin-lacking colon tumor cell growth suppression; HCT116 beta-catenin knockout viability, CellTiter-Glo, 60 h; active compounds read low; viability, % at 10 µM; hit rate 1.5% among 140,000; AID 818;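 active = viability at or under a set limit, the compound median less 4 SD, cut at about 6% in these data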;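 note: 0% = Hyamine 1622 control at 20 µM and 100% = untreated cell control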
Cav3 T inh: human Cav3.2 channel inhibition, primary screen; hit rate 4% among 100,000; B-score at 10 µM; Cav3.2-expressing cells, Fluo-4 calcium fluorescence FDSS; active compounds read low;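 active = single-dose well whose peak fluorescence ratio is a statistical outlier from its plate by either plate-standardised score or position-corrected B-score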
H69AR growth 86K: blocks growth of human H69AR lung tumor cells. hit rate 6% among 85,000. AID 598. H69AR lung tumor viability, ATP luminescence, 72 h; active compounds read low. viability, % at 10 µM;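 active = viability at or below 40%; inactive = viability above 40%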;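 note: multidrug resistant small cell line overexpressing MRP-1 efflux transporter; 100% = mean luminescence of untreated control wells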
PTEN del growth: PTEN-deleted cell growth suppression | HCT116 PTEN-null viability, CellTiter-Glo, 60 h; active compounds read low | viability, % at 10 µM | AID 827 | hit rate 1.2% among 140,000;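 active = viability at or below a set limit, 4 SD under the median of all tested compounds, cut at about 3.7% in these data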;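 note: PTEN knockout HCT116 line with beta catenin targeted HCT116 as companion control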
Fibroblast inh: blocks proliferation of human lung fibroblasts | LL 47 human lung fibroblast viability, ATP luminescence; active compounds read low | viability, % at 10 µM | hit rate 1.1% among 85,000 | AID 719;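 active = viability at or below 50% in the single dose screen; inactive = viability above 50%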;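 note: compound exposure lasted 72 h before the ATP readout; 100% = median luminescence of untreated cell-only wells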
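Test system: LL 47 human lung fibroblasts / Incubation: 72 h compound exposure at 37 °C after overnight plating / Technique: luminescent ATP detection, CellTiter-Glo / Compound dosing: 0.1% DMSO in all compound wells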
HUVEC inhibit: inhibitors of human endothelial cell proliferation; AID 648; HUVEC proliferation, CellTiter-Glo luminescence, 72 h; active compounds read low; viability, % at 10 µM (by protocol); hit rate 1.1% among 86,000;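 active = viability at or below 30%; inactive = viability above 30%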;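 note: 100% = median luminescence of DMSO-only cell control wells on each plate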
An asterisk follows results filed as active. Hits are enriched below; roughly 7.1% of the tested compounds scored in any of these assays.

Cc1onc(-c2c(Cl)cccc2Cl)c1C(=O)NCc1cccs1 was read as HCT116 bCat-KO 87.0 and PTEN del growth 80.9.
`COc1ccc(OC(=O)c2cccc([N+](=O)[O-])c2)c(C(=O)/C=C/c2cccs2)c1` gave HCT116 bCat-KO 88.1, Cav3 T inh 0.716, H69AR growth 86K 3.4*, PTEN del growth 93.2, Fibroblast inh 93.3 and HUVEC inhibit 53.1.
Screening CCCCC1(Cc2ccc([N+](=O)[O-])cc2)C(=O)N(c2ccccc2)N(c2ccccc2)C1=O returned HCT116 bCat-KO 8.4, Cav3 T inh -4.8* and PTEN del growth 9.5.
For Cc1cc(/C=N/NC(=O)Cn2c3ccccc3c(=O)c3ccccc32)c(C)n1-c1ccccc1 the results were HCT116 bCat-KO 91.8 and PTEN del growth 88.1.
Cc1nn(-c2ccccc2)c(Cl)c1/C=N/Nc1nc2ccccc2[nH]1 was read as HCT116 bCat-KO 31.6 and PTEN del growth 29.3.
Screening CC1CCN(C(=O)C2CCN(CCCc3ccccc3)CC2)CC1 returned HCT116 bCat-KO 66.0, Cav3 T inh -4.45*, H69AR growth 86K 93.1, PTEN del growth 69.2, Fibroblast inh 89.1 and HUVEC inhibit 72.2.
CCn1c(=O)c2c3c(sc2n(C)c1=O)CCC3 was read as HCT116 bCat-KO 100.0, Cav3 T inh 1.29, H69AR growth 86K 88.5, PTEN del growth 116.8, Fibroblast inh 95.5 and HUVEC inhibit 105.3.
Screening CCCCn1c(NC(=O)c2ccccc2Cl)c(C#N)c2nc3ccccc3nc21 returned HCT116 bCat-KO 58.2, Cav3 T inh -8.77*, H69AR growth 86K 20.1*, PTEN del growth 43.1, Fibroblast inh 94.4 and HUVEC inhibit 54.6.
Screening O=C(NNC(=O)c1cc(OCC(F)(F)F)ccc1OCC(F)(F)F)c1cccc(C(F)(F)F)c1 returned HCT116 bCat-KO 55.5, Cav3 T inh -8.97* and PTEN del growth 54.8.
COc1ccc2oc(C(=O)c3ccccc3)c(N)c2c1 was read as HCT116 bCat-KO 85.6, Cav3 T inh 0.424, H69AR growth 86K 101.4, PTEN del growth 72.6, Fibroblast inh 93.5 and HUVEC inhibit 93.7.
`O=c1c2c(nc3cc(-c4ccc(F)cc4)[nH]n13)CCC2` gave HCT116 bCat-KO 85.2 and PTEN del growth 81.8.
Screening Cc1cccc(-c2c3c(=O)n(C)c(=O)n(C)c3cn2C2CCCCC2)c1 returned HCT116 bCat-KO 63.0, Cav3 T inh 0.638, H69AR growth 86K 22.7*, PTEN del growth 61.2, Fibroblast inh 79.3 and HUVEC inhibit 102.6.
`CC(C)COC(=O)c1cc(=O)[nH]c2ccccc12` gave HCT116 bCat-KO 111.4, Cav3 T inh -0.359, H69AR growth 86K 95.6, PTEN del growth 88.8, Fibroblast inh 92.7 and HUVEC inhibit 99.5.
`C=CCn1c(SCc2c(F)cccc2Cl)nnc1-c1ccco1` gave HCT116 bCat-KO 78.8, Cav3 T inh -1.33, PTEN del growth 79.7, Fibroblast inh 96.5 and HUVEC inhibit 97.6.
Screening CC(C)C(=O)N1C2CCC1CC(O)(c1ccc(F)cc1)C2 (centres undefined) returned HCT116 bCat-KO 92.5, Cav3 T inh -0.182, H69AR growth 86K 92.2, PTEN del growth 87.7, Fibroblast inh 92.6 and HUVEC inhibit 103.5.
Screening Cc1ccc(S(=O)(=O)N2CC(O)CC2C(=O)OCC(=O)c2ccccc2Cl)cc1C (centres undefined) returned HCT116 bCat-KO 95.3 and PTEN del growth 98.5.
For O=C(c1nn(Cc2ccccc2)c(=O)c2ccccc12)N1CCN(C/C=C/c2ccccc2)CC1 the results were HCT116 bCat-KO 64.5, Cav3 T inh -6.74*, H69AR growth 86K 31.2*, PTEN del growth 51.4, Fibroblast inh 89.8 and HUVEC inhibit 66.2.
`Brc1ccccc1OCCCn1cnc2ccccc21` gave HCT116 bCat-KO 93.0, Cav3 T inh -2.87, H69AR growth 86K 72.1, Fibroblast inh 93.8 and HUVEC inhibit 16.4*.
COC(=O)C(NNc1ccccc1C)(NC(=O)c1ccc(F)cc1)C(F)(F)F (centres undefined) was read as HCT116 bCat-KO 78.5, Cav3 T inh -4.88* and PTEN del growth 84.4.
Cc1cc(C(=O)O)c(CCCN)s1 was read as HCT116 bCat-KO 100.8, Cav3 T inh -0.178, H69AR growth 86K 95.8, PTEN del growth 102.4, Fibroblast inh 103.5 and HUVEC inhibit 103.8.
`CC(=O)CCS(=O)(=O)c1ccc(Oc2ccc(S(=O)(=O)CCC(C)=O)cc2)cc1` gave HCT116 bCat-KO 62.6, Cav3 T inh 0.758, H69AR growth 86K 1.3*, PTEN del growth 77.8, Fibroblast inh 10.8* and HUVEC inhibit 94.3.
O=C(Oc1c(Cl)cc(Cl)c2cccnc12)c1cccc([N+](=O)[O-])c1 was read as HCT116 bCat-KO 4.4* and PTEN del growth 10.1.
CCCCOc1cccc(C(=O)Nc2ccc(N3CCN(CC)CC3)cc2)c1 was read as HCT116 bCat-KO 23.5, Cav3 T inh -0.276, H69AR growth 86K 42.8, PTEN del growth 33.4, Fibroblast inh 78.6 and HUVEC inhibit 71.6.
For CCOC(=O)/C=C1\SCC(=O)N1CC(=O)Nc1ccc(C(C)C)cc1 the results were HCT116 bCat-KO 89.3, Cav3 T inh -3.82*, H69AR growth 86K 99.8, PTEN del growth 109.5, Fibroblast inh 94.8 and HUVEC inhibit 101.3.
Screening O=C(Nc1nc(COc2ccccc2)cs1)C12CC3CC(CC(C3)C1)C2 returned HCT116 bCat-KO 38.7, Cav3 T inh -2.13, H69AR growth 86K 39.2*, PTEN del growth 29.9, Fibroblast inh 87.1 and HUVEC inhibit 55.5.
For N#Cc1nc(COc2ccccc2)oc1N1CCCCCC1 the results were HCT116 bCat-KO 77.0, Cav3 T inh -4*, H69AR growth 86K 88.4, PTEN del growth 77.3, Fibroblast inh 91.0 and HUVEC inhibit 110.0.
For CC(C)OC(=O)c1c(NS(=O)(=O)c2ccccc2)sc2c1CCCC2 the results were HCT116 bCat-KO 81.4, Cav3 T inh -7.99*, H69AR growth 86K 92.2, PTEN del growth 79.3, Fibroblast inh 115.0 and HUVEC inhibit 63.2.
For CCN1C(=O)/C(=C2/Sc3ccc(OC)cc3N2C)SC1=Nc1cccc(O)c1 the results were HCT116 bCat-KO 71.8, Cav3 T inh 0.206, H69AR growth 86K 23.8*, PTEN del growth 72.6, Fibroblast inh 79.9 and HUVEC inhibit 95.0.
For COc1ccc(/C=N/n2c(SC)nnc2-c2ccccc2)c(OC)c1OC the results were HCT116 bCat-KO 27.6, Cav3 T inh 0.51, H69AR growth 86K 30.2*, PTEN del growth 31.4, Fibroblast inh 60.4 and HUVEC inhibit 43.4.
Screening CCOC(=O)c1csc(Nc2nc3ccc(F)cc3s2)n1 returned HCT116 bCat-KO 4.7* and PTEN del growth 5.3.
CCOC(=O)c1ccc(NC(=O)CN2C(=O)C(CC)SC(CC)C2=O)cc1 (centres undefined) was read as HCT116 bCat-KO 97.0 and PTEN del growth 97.3.
